Laboratory results: publication PMC4721940 (Journal of enzyme inhibition and medicinal chemistry, 2015)

Columns and labels:
[1] = molecular target: T1, human neutrophil elastase (HNE) (Homo sapiens, UniProt P08246); assay: HNE inhibition assay; format: biochemical
T1 sequence (P08246 30-247 limits assumed): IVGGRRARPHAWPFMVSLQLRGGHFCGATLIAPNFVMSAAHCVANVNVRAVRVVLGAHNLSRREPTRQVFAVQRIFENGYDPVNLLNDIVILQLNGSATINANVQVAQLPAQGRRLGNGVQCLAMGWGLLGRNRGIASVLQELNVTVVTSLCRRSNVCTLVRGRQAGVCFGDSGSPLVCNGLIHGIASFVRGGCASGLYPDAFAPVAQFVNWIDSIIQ
How it was run: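 Human neutrophil elastase (20 mU/mL) in 200 mM Tris-HCl pH 7.5 with 0.01% BSA and 0.05% Tween-20, pre-incubated 5 min with test compound (DMSO final 1%). Started with 25 μM MeOSuc-Ala-Ala-Pro-Val-AMC. Fluorescence (ex 355/em 460 nm) read every 30 s for 10 min at 25 °C.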

[2] = molecular target: T1, human neutrophil elastase (HNE); assay: HNE inhibition constant; format: biochemical
[3] = Stability in human serum; format: in vitro ADME; details: 25 °C
How it was run: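 Serum prepared by clotting fresh human blood 1 h at room temperature. Test compound (10 mM DMSO stock) added to serum and incubated at 25 °C. Timed aliquots quenched in acetonitrile and centrifuged 5 min at 10 000g. Analysed by RP-HPLC: C18 column, acetonitrile/water 65/35 with 0.1% TFA, 1 mL/min, 40 °C, diode-array detection 200–300 nm. Remaining compound calculated from peak area.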

[4] = molecular target: T2, HNE (Homo sapiens, UniProt P08246); assay: Reactivation of the HNE–inhibitor complex after ultrafiltration; format: biochemical; details: 25 μM inhibitor, data not shown
T2 sequence (P08246 30-247 limits assumed): T1 sequence (P08246 30-247 limits assumed)

[5] = Spontaneous hydrolysis in phosphate buffer; format: physicochemical; details: after 60 min in aqueous buffer, absorbance at 325 nm
How it was run: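 Test compound in 0.05 M phosphate buffer, pH 7.3, at 25 °C. Absorbance at each compound's absorption maximum read over time until no further decrease (A∞). k′ taken from the slope of log(At–A∞) vs time; t1/2 = 0.693/k′.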

Compound | HNE inhibitory activity (in words) [1] | other results
CCOC(=O)c1nn(C)c2ccccc2c1=O [Compound 5, Ethyl 1-methyl-4-oxo-1,4-dihydrocinnoline-3-carboxylate] | completely inactive | –
CCOC(=O)c1nn(Cc2cccc(C)c2)c2ccccc2c1=O [Compound 6, Ethyl 1-(3-methylbenzyl)-4-oxo-1,4-dihydrocinnoline-3-carboxylate] | completely inactive | –
Cc1cccc(C(=O)n2nc(C(=O)O)c(=O)c3ccccc32)c1 [Compound 8, 1-(3-Methylbenzoyl)-4-oxo-1,4-dihydrocinnoline-3-carboxylic acid] | loss of activity | –
Cc1cccc(C(=O)n2nc(-c3ccccc3)c(=O)c3ccccc32)c1 [Compound 11a, 1-(3-Methylbenzoyl)-3-phenylcinnolin-4(1H)-one] | loss of activity | –
Cc1cccc(C(=O)n2nc(CO)c(=O)c3ccccc32)c1 [Compound 11d, 3-(Hydroxymethyl)-1-(3-methylbenzoyl)cinnolin-4(1H)-one] | loss of activity | –
Cc1cccc(C(=O)n2ncc(=O)c3ccccc32)c1 [Compound 18a, 1-(3-Methylbenzoyl)cinnolin-4(1H)-one] | – | Ki [2]: 75 nM; Type of HNE inhibition ([2]; double-reciprocal Lineweaver–Burk plots): competitive inhibitors; percent of initial compound remaining ([3]; 5 min of incubation): < 3%; compound remaining ([3]; after 10 min): essentially no detectable compounds; Recovery of HNE activity after removing free inhibitor [4]: fully reversible
Cc1cccc(C(=O)N2NCC(O)c3ccccc32)c1 (stereo not drawn) [Compound 19, (4-Hydroxy-3,4-dihydrocinnolin-1(2H)-yl)(m-tolyl)meyhanone] | completely devoid of activity | –
Cc1cccc(C(=O)n2ncc(=O)c3cc([N+](=O)[O-])ccc32)c1 [Compound 21a, 1-(3-Methylbenzoyl)-6-nitrocinnolin-4(1H)-one] | – | Extent of hydrolysis [5]: hydrolyzed almost completely
